For five compounds, Inhibition and IC50 results are on record in ChEMBL document CHEMBL1135910, “Beta-C-mannosides as selectin inhibitors” (J Med Chem, 2002).

For this data set, the target named is Alpha-1-acid glycoprotein 1 (Homo sapiens, UniProt P02763). As to the kind of experiment: Ability to inhibit the binding of E-selectin to human recombinant AGP (alpha-1 acid glycoprotein) in a E-selectin assay. The gist of the method: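 ELISA read-out. Soluble E-selectin binding to human recombinant AGP bearing five sLex per molecule. Compounds screened at 5 mM, with percent inhibition recorded.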
Alpha-1-acid glycoprotein 1, sequence (P02763 whole entry): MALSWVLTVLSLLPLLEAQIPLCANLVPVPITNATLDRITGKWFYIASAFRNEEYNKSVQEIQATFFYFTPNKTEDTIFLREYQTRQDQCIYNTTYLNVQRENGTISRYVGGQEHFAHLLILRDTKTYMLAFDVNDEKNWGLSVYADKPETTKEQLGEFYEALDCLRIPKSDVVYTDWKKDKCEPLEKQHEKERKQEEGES

The structures appear in SMILES notation.

Take `CC(C)(C)c1ccc(COc2ccsc2C(=O)NCC2OC(CC(=O)N[C@@H](CCC(=O)O)C(=O)O)C(O)C(O)C2O)cc1` (stereo not given in full): the Inhibition is reported as 43%. For the compound `C[C@@H](NC(=O)c1ccccc1C(=O)NCC1OC(CC(=O)N[C@@H](CCC(=O)O)C(=O)O)C(O)C(O)C1O)c1ccccc1` (stereo not given in full), the IC50 worked out at 5 mM. For the compound `CC(=O)N[C@H]1[C@H]([C@H](O)[C@H](O)CO)O[C@@](O[C@H]2[C@@H](O)[C@@H](CO)O[C@@H](O[C@@H]([C@H](O[C@@H]3O[C@@H](C)[C@@H](O)[C@@H](O)[C@@H]3O)[C@H](C=O)NC(C)=O)[C@H](O)CO)[C@@H]2O)(C(=O)O)C[C@@H]1O` [SIALYL LEWIS X], the concentration for half-maximal inhibition (IC50) amounted to 8 mM. As to `O=C(O)CC[C@H](NC(=O)CC1OC(CNC(=O)CC(=O)Nc2ccc(Cl)cc2Cl)C(O)C(O)C1O)C(=O)O` (stereo not given in full), the Inhibition is 45%. The same measure, in the same setting: as for `Cc1ccc(COc2ccsc2C(=O)NCC2OC(CC(=O)N[C@@H](CCC(=O)O)C(=O)O)C(O)C(O)C2O)cc1` (stereo not given in full), the figure is 42%.
